Key:
[1] = target: T1, Steroid 17-alpha-hydroxylase/17,20 lyase (Rattus norvegicus, UniProt P11715); test: Inhibition of rat microsomal 17-alpha-hydroxylase component of P450-17alpha
T1 sequence (P11715 whole entry): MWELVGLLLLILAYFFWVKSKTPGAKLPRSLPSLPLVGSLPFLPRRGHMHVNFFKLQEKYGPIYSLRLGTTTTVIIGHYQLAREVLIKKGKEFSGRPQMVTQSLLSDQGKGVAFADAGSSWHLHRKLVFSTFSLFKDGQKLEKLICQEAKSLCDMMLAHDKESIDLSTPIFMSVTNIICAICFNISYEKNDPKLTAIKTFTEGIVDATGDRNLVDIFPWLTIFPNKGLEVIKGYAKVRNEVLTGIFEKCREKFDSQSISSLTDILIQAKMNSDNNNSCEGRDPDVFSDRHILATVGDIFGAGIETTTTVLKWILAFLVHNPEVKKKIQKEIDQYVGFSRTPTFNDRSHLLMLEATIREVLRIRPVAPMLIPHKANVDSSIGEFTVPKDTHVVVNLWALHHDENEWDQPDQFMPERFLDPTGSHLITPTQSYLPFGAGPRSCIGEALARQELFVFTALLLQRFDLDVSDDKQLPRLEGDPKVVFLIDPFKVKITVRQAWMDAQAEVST
Procedure, shortened: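 Microsomal enzyme (final 0.16 mg/mL) preincubated mixture at 37 °C, 15 min reaction in 50 mM sodium phosphate pH 7.4 with NADPH generating system and radiolabelled progesterone (1.5 μM); inhibitor in ethanol. Ether extraction, TLC (DCM/ethyl acetate 7:3) with carrier steroids, ³H counting against uninhibited controls. IC50 from ≥5 concentrations in triplicate by linear regression of inhibition versus log[I].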

[2] = target: T1, Steroid 17-alpha-hydroxylase/17,20 lyase; test: Inhibition of rat microsomal 17,20-lyase component of P450-17alpha
Procedure, shortened: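 Rat testicular microsomes (final 0.23 mg/mL protein) incubated at 37 °C for 30 min in 50 mM sodium phosphate pH 7.4 with NADPH generating system and radiolabelled 17α-hydroxyprogesterone (1 μM), inhibitor added in ethanol. Ether extraction, TLC (DCM/ethyl acetate 4:1) with carrier steroids, ³H scintillation counting versus no-inhibitor controls. IC50 from five or more concentrations in triplicate, linear regression of inhibition versus log[I].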

Row | SMILES | IC50 [1] | IC50 [2]
1 | Oc1ccc(Cn2ccnc2)cc1 | 72.1 µM | 8.22 µM
2 | Brc1ccc(Cn2ccnc2)cc1 | 53.4 µM | 6.76 µM
3 | Cc1ccc(Cn2ccnc2)cc1 | 50.6 µM | 8.81 µM
4 | FC(F)(F)c1cc(Cn2ccnc2)cc(C(F)(F)F)c1 | 245 µM | 19.5 µM
5 | N#Cc1ccc(Cn2ccnc2)cc1 | 40.3 µM | 7.67 µM
6 | Fc1ccc(Cn2ccnc2)cc1F | 70.7 µM | 9.6 µM
7 | Fc1ccc(Cn2ccnc2)cc1 | 86.6 µM | 18.4 µM
8 | Clc1ccc(Cn2ccnc2)cc1Cl | 12.2 µM | 2.07 µM
9 | Fc1cc(F)cc(Cn2ccnc2)c1 | 83.1 µM | 11.8 µM
10 | c1ccc(Cn2ccnc2)cc1 [BENZYLIMIDAZOLE] | 215 µM | 39.1 µM
11 | CC(=O)N1CCN(c2ccc(OCC3COC(Cn4ccnc4)(c4ccc(Cl)cc4Cl)O3)cc2)CC1 (configuration not stated) [KETOCONAZOLE] | 3.76 µM | 1.66 µM

Results, then the molecule that gave them:

Row | IC50 [1] | IC50 [2] | SMILES
12 | 25.4 µM | 7.17 µM | O=[N+]([O-])c1ccc(Cn2ccnc2)cc1
13 | 22.6 µM | 3.34 µM | Clc1cc(Cl)cc(Cn2ccnc2)c1
14 | 25.9 µM | 3.16 µM | Brc1cc(Br)cc(Cn2ccnc2)c1
15 | 10.1 µM | 1.58 µM | Ic1ccc(Cn2ccnc2)cc1
16 | 31.6 µM | 2.81 µM | Clc1ccc(Cn2ccnc2)cc1

— ChEMBL document CHEMBL1145348, “Synthesis and biochemical evaluation of a range of potent benzyl imidazole-based compounds as potential inhibitors of the enzyme complex 17alpha-hydroxylase/17,20-lyase (P450(17alpha))” (Bioorg Med Chem Lett, 2006)
